TRPC4 agonist – activators of mouse TRPC4 channel, primary screen, Fluo4 calcium, HEK293 TRPC4beta/mu-opioid cells; Short transient receptor potential channel 4 (Mus musculus), Q9QUQ5; Fluo4 calcium fluorescence; active compounds read high; B-score at 10 µM; 310,000 tested, 0.49% active; AID 2237, 2010;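 active means B-score above 5 SD of library B-scores, and initial fluorescence ratio not above library mean plus 5 SD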;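 further: positive B-score marks a calcium rise read as TRPC4 activation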
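System: HEK293 cells stably co-expressing mouse TRPC4beta and mu-opioid receptor; Schedule: Fluo4 dye loading 45 min at room temperature, 110 s recording; Detection: Fluo4 fluorescence, kinetic; Evaluation: B-scored integrated calcium fluorescence ratio; Controls: buffer (low) and maximal DAMGO (high).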
TRPC4 inh – inhibitors of mouse TRPC4 channel, primary screen, Fluo4 calcium, HEK293 TRPC4beta/mu-opioid cells; Short transient receptor potential channel 4 (Mus musculus), Q9QUQ5; DAMGO-evoked Fluo4 calcium flux; active compounds read low; B-score at 10 µM; 300,000 tested, 0.39% active; AID 2247, 2010;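 active means B-score over 3 SD under the library average, no early fluorescence shift, positive overall ratio signal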
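Assay system: Stable TRPC4beta/mu-opioid receptor HEK293 cells | Reagent: DAMGO in two steps, submaximal then maximal | Compound dosing: Single concentration per test compound | Signal: Fluo4 Ca2+ flux fluorescence | Evaluation: Per-well B score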
TRPC4 potent – positive allosteric modulators of TRPC4, primary screen, cell-based, mouse TRPC4beta, HEK293 mu-opioid, Fluo-4 calcium. Short transient receptor potential channel 4 (Mus musculus), Q9QUQ5. DAMGO EC20, Fluo-4 Ca2+ flux; active compounds read high. B-score at 10 µM. 310,000 tested, 0.42% active. AID 2227, 2009;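 active means B-score of calcium response area above 5 SD of library B-scores, with initial fluorescence ratio within 5 SD of library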
TRPC6 inhibitor – mouse TRPC6 channel inhibitors, primary screen, cell-based, HEK293, membrane potential dye; Short transient receptor potential channel 6 (Mus musculus), Q61143; ACh-evoked depolarization; active compounds read low; B-score at 10 µM; 310,000 tested, 1.1% active; AID 2553, 2010;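 active means B-score under library mean minus 3 SD, initial fluorescence not abnormally high, positive integrated signal ratio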;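 further: B-score derived from integrated fluorescence ratio over the kinetic read; more negative B-score means stronger inhibition of depolarization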
TRPC6 activator – mouse TRPC6 channel activators, primary screen, cell-based, HEK293, membrane potential dye | Short transient receptor potential channel 6 (Mus musculus), Q61143 | HEK293-TRPC6 membrane potential dye fluorescence; active compounds read high | AID 2550, 2010 | 310,000 tested, 0.13% active | B-score at 10 µM;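 active means B-score of the integrated fluorescence ratio above library mean plus 3 SD, and starting fluorescence ratio within library mean plus 5 SD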;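 further: higher score means more depolarization so channel activation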
TRPC4 sel inh 2 – second check of whether TRPC6 inhibitors also affect mouse TRPC4 | shares compounds with TRPC6 inhibitor | HEK293 TRPC4/MOR, membrane potential dye fluorescence; channel activated by saturating DAMGO dose | inhibition, % at 10 µM | 920 tested, 42% active | AID 2776;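 active means compounds whose fluorescence signal differed from control wells by over 3 SD, either direction, in both duplicate plates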
TRPC4 spec – mouse TRPC4 modulation by TRPC6 hits, confirmation, selectivity assay for TRPC6 inhibitor project, cell-based, HEK293 TRPC4/mu-opioid, membrane potential dye. shares compounds with TRPC6 inhibitor. membrane potential fluorescence. activity change, negative = inhibition, % at 10 µM. 920 tested, 61% active;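 active means rise or fall in signal beyond 3 SD of buffer-only wells in both replicate plates, either sign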;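 further: integrated kinetic ratio of fluorescence range over baseline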
HEK293 MPD ctr 2 – nonspecific membrane potential effects, parental HEK293, confirmation, counter-screen for TRPC6 inhibitor project, cell-based, second counter screen. shares compounds with TRPC6 inhibitor. parental HEK293 membrane potential dye fluorescence; maximal acetylcholine challenge after compound addition. signal change vs control, % at 10 µM. 920 tested, 31% active. AID 2779, 2010;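 active means membrane potential signal moving either way by over 3 SD of the maximum-effect control, in both duplicate plates, meaning non-specific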
HEK293 counter – membrane potential modulation in parental HEK293, confirmation, counter-screen for TRPC6 inhibitor project, cell-based; membrane potential signal change, % at 10 µM; 920 tested, 60% active; parental HEK293 membrane potential dye fluorescence; shares compounds with TRPC6 inhibitor;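 active means membrane potential signal shifting up or down by more than 3 SD of buffer-only wells, on both duplicate plates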
TRPC6 block conf – mouse TRPC6 channel inhibitors, confirmation, HEK293 cells, membrane potential dye, duplicate. inhibition, % at 10 µM. shares compounds with TRPC6 inhibitor. AID 488960, 2010. ACh-evoked depolarization. 3,300 tested, 43% active;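 active means fluorescence ratio falls more than 5 SD below the full-stimulation control mean, in both duplicate runs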;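 further: integrated fluorescence ratio of peak minus minimum over baseline after agonist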
Hits are given with their value; n = inactive. Shown are actives, neighbours in structure and some others; about 2.3% of the full set was active somewhere.

SMILES	TRPC4 agonist	TRPC4 inh	TRPC4 potent	TRPC6 inhibitor	TRPC6 activator	others
CCCCn1c(NC(=O)c2ccc(Br)o2)c(C(=O)OCC)c2nc3ccccc3nc21	n	n	n	n	15
NCCc1c[nH]c2ccc(F)cc12	n	n	n	n	n
C#CCN(C)[C@H](C)Cc1ccccc1	n	n	n	n	n
CN(C)CC1CCCCC1OC(=O)Cc1ccc(Cl)c([N+](=O)[O-])c1 (centres undefined)	n	n	n	n	n
CCc1n[nH]c(CCN)n1	155	n	n	n	n
CCCCS(=O)(=O)N1CCN(C(=N)N[N+](=O)[O-])CC1	n	n	n	n	n
COc1ccc2[nH]cc(CCN(C)C)c2c1	n	n	19	n	n
COc1ccc(CNC(=O)/C=C/c2ccc3[nH]cc(CCN(C)C)c3c2)cc1	45	n	n	n	n
CC(=O)NC1CC2CCC(C1)N2 (centres undefined)	n	n	n	n	n
CCCN1CCC[C@@H]2Cc3nc(N)ncc3C[C@H]21	n	n	11	n	n
Cc1ccc(C(=O)NC2CC3CCC(C2)N3)cc1 (centres undefined)	n	-5	n	n	n
CCCCn1c(NS(=O)(=O)c2ccccc2)c(C(=O)OCC)c2nc3ccccc3nc21	n	n	n	n	n
CC(Cc1ccccc1Sc1ccccc1O)N(C)C (centres undefined)	n	-7	n	-9.4	n	TRPC4 sel inh 2=37%;TRPC4 spec=55%;HEK293 MPD ctr 2=n;HEK293 counter=12%;TRPC6 block conf=n
CCc1ccc(-n2c(O)c(C(C)=O)c(=O)[nH]c2=O)cc1 (tested in a mixture with another compound)	n	n	n	n	n
O=C(COc1ccc(Br)cc1)N1CCN(Cc2ccc3c(c2)OCO3)CC1	n	n	n	n	n
CC(Cc1ccsc1)NCc1cn[nH]c1-c1ccc(F)cc1F (centres undefined)	n	n	n	n	n
COc1ccc(Cl)cc1C(=O)C1CCCN(CCO)C1 (centres undefined)	70	n	n	n	n
c1ccc2c(N3CCNCC3)cccc2c1	n	n	n	n	n
COc1ccc2c(CCN)c[nH]c2c1	81	n	n	n	n
COc1ccc(C(C)=O)cc1CC(C(=O)c1ccc(F)cc1)N(C)C (centres undefined)	n	n	n	n	n
COc1cc2c3cc1Oc1cc(ccc1O)C[C@@H]1c4c(cc(OC)c(O)c4Oc4ccc(cc4)C[C@H]3N(C)CC2)CCN1C	117	n	n	n	n

Compound activity: PubChem BioAssay, Johns Hopkins Ion Channel Center
